Measurements published in paper PMC9574854 (Journal of Medicinal Chemistry, 2022).

Assays:
PfPK6 = biological target: T1, PfPK6 (Plasmodium falciparum, UniProt Q8IDW1); assay: KinaseSeeker split luciferase assay on PfPK6; assay type: biochemical; settings: for remaining activity at 1 µM: read-out: PfPK6 PoC@1 μM; for activity on PfPK6, in words: screen at 1 μM; for selectivity (preference) for PfPK6 over PfGSK3: ratio of IC50 values; for LE PfPK6 (ligand efficiency): PfPK6 pIC50/number of heavy atoms in the molecule
T1 sequence (Q8IDW1 1-305): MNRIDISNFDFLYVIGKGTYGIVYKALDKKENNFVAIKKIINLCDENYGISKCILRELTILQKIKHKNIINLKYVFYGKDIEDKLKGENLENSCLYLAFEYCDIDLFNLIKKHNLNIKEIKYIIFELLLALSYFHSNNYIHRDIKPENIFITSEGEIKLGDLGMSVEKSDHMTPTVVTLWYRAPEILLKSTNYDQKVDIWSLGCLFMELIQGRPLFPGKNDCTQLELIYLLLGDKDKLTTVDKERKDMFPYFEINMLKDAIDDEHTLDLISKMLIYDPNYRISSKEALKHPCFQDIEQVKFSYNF

PfGSK3 = biological target: T2, PfGSK3 (Plasmodium falciparum, UniProt O77344); assay: KinaseSeeker split luciferase assay on PfGSK3; assay type: biochemical; settings: for activity on PfGSK3, in words: screen at 1 μM; for fold increase in potency on PfGSK3: compared to IKK16
T2 sequence (O77344 1-440): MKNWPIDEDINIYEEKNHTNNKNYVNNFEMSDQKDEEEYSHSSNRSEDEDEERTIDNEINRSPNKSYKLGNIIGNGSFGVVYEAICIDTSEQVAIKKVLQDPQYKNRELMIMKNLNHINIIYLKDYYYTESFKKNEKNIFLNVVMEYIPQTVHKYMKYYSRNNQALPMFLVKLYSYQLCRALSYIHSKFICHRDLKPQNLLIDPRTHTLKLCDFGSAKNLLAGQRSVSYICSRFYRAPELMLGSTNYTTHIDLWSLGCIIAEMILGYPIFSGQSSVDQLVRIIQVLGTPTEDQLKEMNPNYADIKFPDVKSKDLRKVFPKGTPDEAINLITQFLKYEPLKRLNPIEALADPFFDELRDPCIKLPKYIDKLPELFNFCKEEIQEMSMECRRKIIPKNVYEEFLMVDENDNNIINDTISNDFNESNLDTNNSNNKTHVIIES
Outline: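 Split-luciferase binding assay: lysate with Cfluc-PfGSK3 fusion plus Fos-Nfluc, incubated 2 h with test compound in DMSO (or DMSO control) and a kinase-specific probe. Luminescence was read immediately after luciferin reagent. % inhibition = (control − sample)/control × 100. Compounds were first counter-screened against split luciferase, then screened at 1 μM.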

468 human kinases = assay: DiscoverX KINOMEscan panel, selectivity score; assay type: binding; settings: for no. of kinase hits: 1 μM, 468 human kinases, PoC ≤10% (>90% inhibition); for reduction in selectivity: S10 (1 μM) compared to IKK16
[1] = in words; cited from earlier work
[2] = rats, in words; cited from earlier work
HepG2 cells = assay: HepG2 CellTiter-Glo cytotoxicity assay; assay type: cell-based, human; settings: HepG2, 2 μM
Outline: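 HepG2 cells were grown in DMEM with 10% FBS, 1% NEAA and 1% L-glutamine, without antibiotics. They were seeded at 4000 cells/well and left overnight at 37 °C, 5% CO₂. Test compound was added at 200 nM or 2 μM, in quadruplicate, with DMSO held constant, for 48 h. Viability was read by CellTiter-Glo 2 luminescence. % viability is the average of two experiments.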

PfCDPK1 = settings: read-out: PfCDPK1 IC50; cited from earlier work
Pf3D7 = settings: read-out: Pf3D7 blood stage EC50; blood stage proliferation; cited from earlier work

SMILES: Clc1cccc(Nc2nccc(-c3cc4ccccc4s3)n2)c1 [Compound 4c, 4-(Benzo[b]thiophen-2-yl)-N-(3-chlorophenyl)pyrimidin-2-amine]
- remaining activity at 1 µM (PfPK6): 100%

SMILES: O=C(c1ccc(Nc2nccc(-c3cccs3)n2)cc1)N1CCC(N2CCCC2)CC1 [Compound 18c, (4-(Pyrrolidin-1-yl)piperidin-1-yl)(4-((4-(thiophen-2-yl)pyrimidin-2-yl)amino)phenyl)methanone]
- activity on PfGSK3, in words (PfGSK3): inactivity

SMILES: O=C(NCCCN1CCOCC1)c1ccc(Nc2nccc(-c3cc4ccccc4s3)n2)cc1 [Compound 9g, 4-((4-(Benzo[b]thiophen-2-yl)pyrimidin-2-yl)amino)-N-(3-morpholinopropyl)benzamide]
- no. of kinase hits (468 human kinases): 32

SMILES: Cc1cnc(Nc2ccc(C(=O)NCCCN3CCOCC3)cc2)nc1-c1ccc(Cl)s1 [Compound 23g, 4-((4-(5-Chlorothiophen-2-yl)-5-methylpyrimidin-2-yl)amino)-N-(3-morpholinopropyl)benzamide]
- activity on PfGSK3, in words (PfGSK3): did not show significant activity

SMILES: COc1cccc(Nc2nccc(-c3cc4ccccc4s3)n2)c1 [Compound 4f, 4-(Benzo[b]thiophen-2-yl)-N-(3-methoxyphenyl)pyrimidin-2-amine]
- remaining activity at 1 µM (PfPK6): 100%

SMILES: O=C(c1ccc(Nc2nccc(-c3ccc(COCC(F)(F)F)s3)n2)cc1)N1CCC(N2CCCC2)CC1 [Compound 18m, (4-(Pyrrolidin-1-yl)piperidin-1-yl)(4-((4-(5-((2,2,2-trifluoroethoxy)methyl)thiophen-2-yl)pyrimidin-2-yl)amino)phenyl)methanone]
- fold increase in potency on PfPK6 (PfPK6; compared to its alcohol counterpart (18l)): ~2 fold

SMILES: c1ccc(Nc2nccc(-c3cc4ccccc4s3)n2)cc1 [Compound 4a, 4-(Benzo[b]thiophen-2-yl)-N-phenylpyrimidin-2-amine]
- activity on PfGSK3, in words (PfGSK3): failed to inhibit
- remaining activity at 1 µM (PfPK6): 100%
- activity on PfPK6, in words (PfPK6): failed to inhibit

SMILES: O=C(c1ccc(Nc2ncc(Cl)c(-c3cc4ccccc4s3)n2)cc1)N1CCC(N2CCCC2)CC1 [Compound 18r, (4-((4-(Benzo[b]thiophen-2-yl)-5-chloropyrimidin-2-yl)amino)phenyl)(4-(pyrrolidin-1-yl)piperidin-1-yl)methanone]
- fold increase in potency on PfPK6 (PfPK6; compared to IKK16): 20 fold
- selectivity (preference) for PfPK6 over PfGSK3 (PfPK6): 9 fold
- no. of kinase hits (468 human kinases): 88
- reduction in selectivity (468 human kinases): ~2 fold

SMILES: O=C(c1ccc(Nc2ncc(Cl)c(-c3ccc(Cl)s3)n2)cc1)N1CCC(N2CCCC2)CC1 [Compound 23d, (4-((5-Chloro-4-(5-chlorothiophen-2-yl)pyrimidin-2-yl)amino)phenyl)(4-(pyrrolidin-1-yl)piperidin-1-yl)methanone]
- no. of kinase hits (468 human kinases): 103

SMILES: O=C(NCCCN1CCOCC1)c1ccc(Nc2ncc(Cl)c(-c3ccc(Cl)s3)n2)cc1 [Compound 23e, 4-((5-Chloro-4-(5-chlorothiophen-2-yl)pyrimidin-2-yl)amino)-N-(3-morpholinopropyl)benzamide]
- IC50 (PfGSK3): < 100 nM
- no. of kinase hits (468 human kinases): 64
- reduction of promiscuity (kinase hits) (468 human kinases; compared to 23d, from 103 to 64 kinase hits): ~40%

SMILES: O=C(c1ccc(Nc2nccc(-c3cc4ccccc4s3)n2)cc1)N1CCC(N2CCCCC2)CC1 [Compound 9b, [1,4′-Bipiperidin]-1′-yl(4-((4-(benzo[b]thiophen-2-yl)pyrimidin-2-yl)amino)phenyl)methanone]
- fold increase in potency on PfPK6 (PfPK6; compared to IKK16): ~4 fold

SMILES: COc1ccccc1Nc1nccc(-c2cc3ccccc3s2)n1 [Compound 4g, 4-(Benzo[b]thiophen-2-yl)-N-(2-methoxyphenyl)pyrimidin-2-amine]
- remaining activity at 1 µM (PfPK6): 100%

SMILES: O=C(c1ccc(Nc2nccc(-c3ccc(-c4ccccc4)s3)n2)cc1)N1CCC(N2CCCC2)CC1 [Compound 18k, (4-((4-(5-Phenylthiophen-2-yl)pyrimidin-2-yl)amino)phenyl)(4-(pyrrolidin-1-yl)piperidin-1-yl)methanone]
- activity on PfGSK3, in words (PfGSK3): inactive

SMILES: O=C(c1ccc(Nc2nccc(-c3ccc(Cl)s3)n2)cc1)N1CCC(N2CCCC2)CC1 [Compound 18j, (4-((4-(5-Chlorothiophen-2-yl)pyrimidin-2-yl)amino)phenyl)(4-(pyrrolidin-1-yl)piperidin-1-yl)methanone]
- LE PfPK6 (ligand efficiency) (PfPK6): 0.30

SMILES: O=C(O)c1ccc(Nc2nccc(-c3cc4ccccc4s3)n2)cc1 [Compound 6, 4-((4-(Benzo[b]thiophen-2-yl)pyrimidin-2-yl)amino)benzoic acid]
- remaining activity at 1 µM (PfPK6): 100%

SMILES: O=C(c1ccc(Nc2nccc(-c3ccco3)n2)cc1)N1CCC(N2CCCC2)CC1 [Compound 18e, (4-((4-(Furan-2-yl)pyrimidin-2-yl)amino)phenyl)(4-(pyrrolidin-1-yl)piperidin-1-yl)methanone]
- activity on PfGSK3, in words (PfGSK3): inactive
- fold decrease in potency on PfPK6 (PfPK6; compared to thiophene 18c): more than 3 fold

SMILES: Cc1ccc(-c2nc(Nc3ccc(C(=O)N4CCC(N5CCCC5)CC4)cc3)ncc2C)s1 [Compound 23a, (4-((5-Methyl-4-(5-methylthiophen-2-yl)pyrimidin-2-yl)amino)phenyl)(4-(pyrrolidin-1-yl)piperidin-1-yl)methanone]
- activity on PfGSK3, in words (PfGSK3): did not reach our threshold

SMILES: Cc1ccc(-c2nc(Nc3ccc(C(=O)NCCCN4CCOCC4)cc3)ncc2Cl)s1 [Compound 23f, 4-((5-Chloro-4-(5-methylthiophen-2-yl)pyrimidin-2-yl)amino)-N-(3-morpholinopropyl)benzamide]
- IC50 (PfGSK3): < 100 nM

SMILES: O=C(NC1CC1)c1ccc(Nc2nccc(-c3cc4ccccc4s3)n2)cc1 [Compound 9j, 4-((4-(Benzo[b]thiophen-2-yl)pyrimidin-2-yl)amino)-N-cyclopropylbenzamide]
- fold increase in potency on PfGSK3 (PfGSK3): roughly 2 fold

SMILES: O=C(c1ccc(Nc2nccc(-c3cc4ccccc4s3)n2)cc1)N1CCC(N2CCCC2)CC1 [IKK16, reference compound]
- LE PfPK6 (ligand efficiency) (PfPK6): 0.26
- toxicity in a resazurin-based cell viability assay [1]: low toxicity
- oral bioavailability [2]: orally bioavailable
- no. of kinase hits (468 human kinases): 41

SMILES: Cc1cnc(Nc2ccc(C(=O)N3CCC(N4CCCC4)CC3)cc2)nc1-c1cc2ccccc2s1 [Compound 18n, (4-((4-(Benzo[b]thiophen-2-yl)-5-methylpyrimidin-2-yl)amino)phenyl)(4-(pyrrolidin-1-yl)piperidin-1-yl)methanone]
- fold increase in potency on PfPK6 (PfPK6; compared to IKK16): 9 fold
- selectivity (preference) for PfPK6 over PfGSK3 (PfPK6): ~16 fold
- more cytotoxicity than IKK16 (HepG2 cells): ~40%
- no. of kinase hits (468 human kinases): 100
- reduction in selectivity (468 human kinases): ~2 fold

SMILES: c1ccc(CNc2nccc(-c3cc4ccccc4s3)n2)cc1 [Compound 4h, 4-(Benzo[b]thiophen-2-yl)-N-benzylpyrimidin-2-amine]
- activity on PfGSK3, in words (PfGSK3): inactive
- remaining activity at 1 µM (PfPK6): 100%
- activity on PfPK6, in words (PfPK6): inactive

SMILES: Clc1ccccc1Nc1nccc(-c2cc3ccccc3s2)n1 [Compound 4d, 4-(Benzo[b]thiophen-2-yl)-N-(2-chlorophenyl)pyrimidin-2-amine]
- remaining activity at 1 µM (PfPK6): 100%

SMILES: Cn1cc(NC(=O)c2ccc(Nc3nccc(-c4cc5ccccc5s4)n3)cc2)cn1 [Compound 9k, 4-((4-(Benzo[b]thiophen-2-yl)pyrimidin-2-yl)amino)-N-(1-methyl-1H-pyrazol-4-yl)benzamide]
- activity on PfGSK3, in words (PfGSK3): no activity
- activity on PfPK6, in words (PfPK6): no activity

SMILES: CN1CCN(CCCNC(=O)c2ccc(Nc3nccc(-c4cc5ccccc5s4)n3)cc2)CC1 [Compound 9f, 4-((4-(Benzo[b]thiophen-2-yl)pyrimidin-2-yl)amino)-N-(3-(4-methylpiperazin-1-yl)propyl)benzamide]
- fold increase in potency on PfGSK3 (PfGSK3): 2 fold
- fold increase in potency on PfPK6 (PfPK6; compared to IKK16): ~3 fold

SMILES: N[C@H]1CC[C@H](Nc2nc(Nc3ccc(C(=O)N4CCCCC4)cc3)c3ncn(-c4cccc(F)c4)c3n2)CC1 [Purfalcamine]
- IC50 (PfCDPK1): 17 nM

SMILES: Cc1cn2c(-c3ccnc(NCC4CC4)n3)c(-c3ccc(F)c(NS(C)(=O)=O)c3)nc2cc1CN(C)C [ML10]
- EC50 (Pf3D7): 2.1 nM
